Source: ChEMBL document CHEMBL2176962, “Repositioning HIV-1 integrase inhibitors for cancer therapeutics: 1,6-naphthyridine-7-carboxamide as a promising scaffold with drug-like properties” (J Med Chem, 2012)
Calls of active or inactive are those of the source. The calls are words filed in the database; no cut-off is given here.

What was measured:
LNCaP = assay: Cytotoxicity against human LNCAP cells incubated for 72 hrs by MTT assay; assay type: functional, cell-based
In short: (§1)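 Cells were kept in DMEM (MDA-MB-435, MCF7, LNCaP) or RPMI (HT29, HCT116) with 10% heat-inactivated FBS and 2 mM L-glutamine, subconfluent and in exponential growth. They were seeded, allowed to adhere overnight, then exposed continuously to compound (10 mM DMSO stock) for 72 h. MTT was added to 0.3 mg/mL final for 3–4 h at 37 °C, formazan was dissolved in DMSO, and absorbance was read at 570 nm. Runs were in triplicate; IC50 came from log concentration versus percent cell kill.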

MCF7 = assay: Cytotoxicity against human MCF7 cells incubated for 72 hrs by MTT assay; assay type: functional, cell-based; details: MCF7, 72 h; in short: as §1
MDA-MB-435 [1] = assay: Inhibition of colony formation in human MDA-MB-435 cells at 10 uM treated continuously for 7 days by crystal violet staining based colony formation assay; assay type: functional, cell-based
In short: (§2)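 MDA-MB-435 cells (500 per well) were adhered overnight and treated with compound at 10 μM, or across a dose range. The methods describe a 24 h treatment, then PBS washing and 7–10 days regrowth; the figure legend describes continuous 7-day treatment. Colonies were fixed and stained with 2% crystal violet containing 1% glutaraldehyde, then imaged.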

MDA-MB-435 [2] = assay: Cytotoxicity against human MDA-MB-435 cells incubated for 72 hrs by MTT assay; assay type: functional, cell-based; details: MDA-MB-435, 72 h; in short: as §1
[3] = molecular target: Receptor tyrosine-protein kinase erbB-2 (Homo sapiens) (UniProt P04626); assay: Inhibition of ErbB2 at 10 uM incubated for 60 mins using poly(Glu,Tyr)4:1 substrate and 10 uM ATP by ELISA
Receptor tyrosine-protein kinase erbB-2 (Homo sapiens), sequence (P04626 whole entry): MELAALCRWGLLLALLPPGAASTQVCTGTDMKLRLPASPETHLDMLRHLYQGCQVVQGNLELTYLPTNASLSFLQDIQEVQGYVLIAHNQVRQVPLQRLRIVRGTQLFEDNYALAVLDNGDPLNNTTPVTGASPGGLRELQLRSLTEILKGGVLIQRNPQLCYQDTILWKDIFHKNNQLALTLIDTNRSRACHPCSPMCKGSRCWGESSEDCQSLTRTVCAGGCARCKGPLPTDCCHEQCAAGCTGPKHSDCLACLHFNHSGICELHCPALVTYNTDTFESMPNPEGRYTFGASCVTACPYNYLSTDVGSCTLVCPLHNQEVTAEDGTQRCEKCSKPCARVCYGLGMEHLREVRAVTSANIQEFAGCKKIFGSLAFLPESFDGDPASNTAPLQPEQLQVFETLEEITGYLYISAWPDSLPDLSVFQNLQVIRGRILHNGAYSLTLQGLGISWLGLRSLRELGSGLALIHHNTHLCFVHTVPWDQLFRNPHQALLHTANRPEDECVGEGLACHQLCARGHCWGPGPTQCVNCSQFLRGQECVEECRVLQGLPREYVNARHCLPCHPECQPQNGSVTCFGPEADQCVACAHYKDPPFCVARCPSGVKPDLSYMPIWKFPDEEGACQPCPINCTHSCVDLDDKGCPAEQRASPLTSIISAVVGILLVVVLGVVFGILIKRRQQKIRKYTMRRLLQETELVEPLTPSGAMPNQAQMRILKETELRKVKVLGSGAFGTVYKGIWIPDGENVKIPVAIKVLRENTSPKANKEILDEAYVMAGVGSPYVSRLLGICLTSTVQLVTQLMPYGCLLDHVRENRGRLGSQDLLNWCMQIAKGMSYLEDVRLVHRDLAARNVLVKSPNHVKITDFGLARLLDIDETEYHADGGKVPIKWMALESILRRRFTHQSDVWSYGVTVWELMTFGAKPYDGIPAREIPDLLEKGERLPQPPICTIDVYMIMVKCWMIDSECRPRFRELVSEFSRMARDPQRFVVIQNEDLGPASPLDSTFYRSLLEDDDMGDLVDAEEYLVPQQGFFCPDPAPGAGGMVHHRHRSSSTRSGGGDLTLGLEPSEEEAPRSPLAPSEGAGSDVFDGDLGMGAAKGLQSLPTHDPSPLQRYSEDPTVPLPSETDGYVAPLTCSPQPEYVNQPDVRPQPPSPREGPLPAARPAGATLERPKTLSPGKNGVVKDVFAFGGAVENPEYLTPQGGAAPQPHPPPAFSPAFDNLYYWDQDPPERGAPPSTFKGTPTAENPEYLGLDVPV
In short: (§3)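 ELISA with Poly(Glu,Tyr)4:1 (20 μg/mL) precoated as substrate and 10 μM ATP, in 50 mM HEPES pH 7.4, 20 mM MgCl2, 0.1 mM MnCl2, 0.2 mM Na3VO4, 1 mM DTT. Compound was tested at 10 μM, in duplicate. Kinase reaction ran 60 min at 37 °C. Phosphotyrosine was detected with PY99 and HRP anti-mouse IgG, developed with o-phenylenediamine/H2O2, stopped with H2SO4 and read at 492 nm. Inhibition = [1 − A492 treated/A492 control] × 100%. References: lapatinib (ErbB2) and PP2 (Src), each at 10 μM.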

[4] = molecular target: Proto-oncogene tyrosine-protein kinase Src (Homo sapiens) (UniProt P12931); assay: Inhibition of SRC at 10 uM incubated for 60 mins using poly(Glu,Tyr)4:1 substrate and 10 uM ATP by ELISA; in short: as §3
Proto-oncogene tyrosine-protein kinase Src (Homo sapiens), sequence (P12931 2-536 limits assumed): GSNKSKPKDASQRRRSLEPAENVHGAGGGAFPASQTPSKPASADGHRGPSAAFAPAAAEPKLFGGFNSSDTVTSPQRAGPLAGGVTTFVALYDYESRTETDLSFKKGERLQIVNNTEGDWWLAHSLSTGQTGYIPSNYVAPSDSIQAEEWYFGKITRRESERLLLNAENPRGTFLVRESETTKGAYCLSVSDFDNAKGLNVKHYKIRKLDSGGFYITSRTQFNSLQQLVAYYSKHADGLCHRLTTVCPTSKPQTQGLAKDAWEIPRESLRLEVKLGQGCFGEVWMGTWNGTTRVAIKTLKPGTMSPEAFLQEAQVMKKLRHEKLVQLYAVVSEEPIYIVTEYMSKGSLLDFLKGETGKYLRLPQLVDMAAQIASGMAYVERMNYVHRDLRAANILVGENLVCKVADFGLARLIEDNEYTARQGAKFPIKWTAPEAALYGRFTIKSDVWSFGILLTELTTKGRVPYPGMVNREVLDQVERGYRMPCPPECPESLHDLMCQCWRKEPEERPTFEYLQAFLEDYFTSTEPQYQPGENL

MDA-MB-435 [5] = assay: Inhibition of colony formation in human MDA-MB-435 cells treated continuously for 7 days by crystal violet staining based colony formation assay; assay type: functional, cell-based; in short: as §2
HT-29 = assay: Cytotoxicity against human HT-29 cells incubated for 72 hrs by MTT assay; assay type: functional, cell-based; details: HT-29, 72 h; in short: as §1
MDA-MB-435 [6] = assay: Induction of cell cycle arrest in human in human MDA-MB-435 cells assessed as accumulation at G0/G1 phase at 2 times cytotoxic IC50 level after 12 to 48 hrs by propidium iodide staining based flow cytometry; assay type: functional
HCT-116 [7] = assay: Cytotoxicity against p53 deficient human HCT116 cells incubated for 72 hrs by MTT assay; assay type: functional, cell-based; details: HCT-116, 72 h; in short: as §1
SK-BR-3 = assay: Cytotoxicity against human SKBR3 cells incubated for 72 hrs by MTT assay; assay type: functional, cell-based; details: SK-BR-3, 72 h
HCT-116 [8] = assay: Cytotoxicity against p53 expressing human HCT116 cells incubated for 72 hrs by MTT assay; assay type: functional, cell-based; details: HCT-116, 72 h; in short: as §1
MDA-MB-435 [9] = assay: Induction of cell cycle arrest in human in human MDA-MB-435 cells assessed as accumulation at G0/G1 phase at 2 times cytotoxic IC50 level after 12 hrs by propidium iodide staining based flow cytometry; assay type: functional
MDA-MB-435 [10] = assay: Induction of cell cycle arrest in human in human MDA-MB-435 cells assessed as accumulation at G0/G1 phase at 2 times cytotoxic IC50 level after 48 hrs by propidium iodide staining based flow cytometry (reference value: 36%); assay type: functional
[11] = molecular target: T1, Human immunodeficiency virus type 1 integrase (Human immunodeficiency virus 1, UniProt Q7ZJM1); assay: Inhibition of HIV1 integrase 3'-processing activity using [32P]-labeled linear oligonucleotide substrate
T1 sequence (Q7ZJM1 whole entry): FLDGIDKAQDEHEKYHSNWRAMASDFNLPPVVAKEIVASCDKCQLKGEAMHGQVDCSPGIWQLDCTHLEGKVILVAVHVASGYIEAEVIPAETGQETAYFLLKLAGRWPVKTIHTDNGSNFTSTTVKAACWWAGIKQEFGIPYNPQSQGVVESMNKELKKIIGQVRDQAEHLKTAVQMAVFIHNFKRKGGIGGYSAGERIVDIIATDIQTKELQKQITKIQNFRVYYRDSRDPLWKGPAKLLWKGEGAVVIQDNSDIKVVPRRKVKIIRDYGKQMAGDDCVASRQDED

[12] = molecular target: T1, Human immunodeficiency virus type 1 integrase; assay: Inhibition of HIV1 integrase strand transfer activity using [32P]-labeled linear oligonucleotide substrate

| SMILES | IC50 (LNCaP) | IC50 (MCF7) | inhibition (MDA-MB-435 [1]) | IC50 (MDA-MB-435 [2]) | inhibition [3] | inhibition [4] | inhibition (MDA-MB-435 [5]) | IC50 (HT-29) | Activity (MDA-MB-435 [6]) | IC50 (HCT-116 [7]) | IC50 (SK-BR-3) | IC50 (HCT-116 [8]) | Activity (MDA-MB-435 [9]) | Activity (MDA-MB-435 [10]) | IC50 [11] | IC50 [12] |
| --- | --- | --- | --- | --- | --- | --- | --- | --- | --- | --- | --- | --- | --- | --- | --- | --- |
| N[C@H]1CC[C@H](Nc2c(C(=O)NCc3ccc(F)cc3)nc(Br)c3cccnc23)CC1 | 5 µM | 2 µM | Active | 6 µM | 7% | 13% | Dose-dependent effect | < 1000 nM | Active | 4 µM | 2000 nM | 7 µM | – | – | – | – |
| NCCCNc1c(C(=O)NCc2ccc(F)cc2)nc(Br)c2cccnc12 | – | 6 µM | Active | 5 µM | – | – | – | – | – | 18 µM | – | > 20 µM | Active | 61% | > 100 µM | > 100 µM |
